Tests used:
Conditions in all cases: in vivo
Kidney = assay: Biodistribution in Wistar rat kidney at 11+/-2 MBq, iv after 80 mins; assay type: ADME, organism-based
Outline: (§1)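 Male Wistar rats (12 h light/dark, chow ad libitum) were fitted with a femoral arterial cannula under isoflurane. They were pretreated via tail vein with saline, cyclosporin A (50 mg/kg), or nonradioactive tracer compound (15 mg/kg; 10 mg/mL in saline with 35% ethanol). The 11C tracer was then given via penile vein, followed by 76 min microPET. Animals were then terminated; excised tissues were weighed and gamma-counted with decay correction. Values are SUVs (tissue MBq/g × body weight g / injected MBq).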

[1] = Biodistribution in Wistar rat amygdala at 11+/-2 MBq, iv after 80 mins; assay type: ADME, organism-based
[2] = Biodistribution in 15 mg/kg unlabeled 6,7-dimethoxy-2-(3-(5-methoxy-3,4-dihydronaphthalen-1(2H)-ylidene)propyl)-1,2,3,4-tetrahydroisoquinoline pretreated Wistar rat entorhinal cortex at 13+/-2 MBq, iv after 80 mins; assay type: ADME, organism-based; design: dose 15 mg/kg, route intravenous
Outline: (§2)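 Male Wistar rats given saline or unlabeled compound via tail vein: 15 mg/kg, dissolved at 10 mg/mL in saline with 35% ethanol. [11C] tracer (8-15 MBq) then given via penile vein. After microPET scanning the anesthetized rats were killed. Tissues were excised and weighed, and blood was spun for plasma and cell fraction. γ counting with decay correction. Results as SUV (tissue MBq/g × body weight/injected dose).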

[3] = Biodistribution in 15 mg/kg unlabeled 6,7-dimethoxy-2-(3-(5-methoxy-3,4-dihydronaphthalen-1(2H)-ylidene)propyl)-1,2,3,4-tetrahydroisoquinoline pretreated Wistar rat cingulate cortex at 13+/-2 MBq, iv after 80 mins; assay type: ADME, organism-based; design: dose 15 mg/kg, route intravenous; outline: as §2
[4] = Biodistribution in Wistar rat trachea at 11+/-2 MBq, iv after 80 mins; assay type: ADME, organism-based
[5] = Biodistribution in Wistar rat cingulate cortex at 11+/-2 MBq, iv after 80 mins; assay type: ADME, organism-based
Hippocampus [6] = assay: Biodistribution in Wistar rat hippocampus at 11+/-2 MBq, iv after 80 mins; assay type: ADME, organism-based; outline: as §1
Cerebellum = assay: Biodistribution in Wistar rat cerebellum at 11+/-2 MBq, iv after 80 mins; assay type: ADME, organism-based
[7] = Biodistribution in 15 mg/kg unlabeled 6,7-dimethoxy-2-(3-(5-methoxy-3,4-dihydronaphthalen-1(2H)-ylidene)propyl)-1,2,3,4-tetrahydroisoquinoline pretreated Wistar rat medulla at 13+/-2 MBq, iv after 80 mins; assay type: ADME, organism-based, Medulla of organ; design: dose 15 mg/kg, route intravenous; outline: as §2
[8] = Biodistribution in 15 mg/kg unlabeled 6,7-dimethoxy-2-(3-(5-methoxy-3,4-dihydronaphthalen-1(2H)-ylidene)propyl)-1,2,3,4-tetrahydroisoquinoline pretreated Wistar rat trachea at 13+/-2 MBq, iv after 80 mins; assay type: ADME, organism-based; design: dose 15 mg/kg, route intravenous; outline: as §2
[9] = Biodistribution in 15 mg/kg unlabeled 6,7-dimethoxy-2-(3-(5-methoxy-3,4-dihydronaphthalen-1(2H)-ylidene)propyl)-1,2,3,4-tetrahydroisoquinoline pretreated Wistar rat fat at 13+/-2 MBq, iv after 80 mins; assay type: ADME, organism-based, Adipose tissue; design: dose 15 mg/kg, route intravenous; outline: as §2
Colon = assay: Biodistribution in 15 mg/kg unlabeled 6,7-dimethoxy-2-(3-(5-methoxy-3,4-dihydronaphthalen-1(2H)-ylidene)propyl)-1,2,3,4-tetrahydroisoquinoline pretreated Wistar rat colon at 13+/-2 MBq, iv after 80 mins; assay type: ADME, organism-based; design: dose 15 mg/kg, route intravenous; outline: as §2
Hippocampus [10] = assay: Biodistribution in 15 mg/kg unlabeled 6,7-dimethoxy-2-(3-(5-methoxy-3,4-dihydronaphthalen-1(2H)-ylidene)propyl)-1,2,3,4-tetrahydroisoquinoline pretreated Wistar rat hippocampus at 13+/-2 MBq, iv after 80 mins; assay type: ADME, organism-based; design: dose 15 mg/kg, route intravenous; outline: as §2
[11] = Biodistribution in 15 mg/kg unlabeled 6,7-dimethoxy-2-(3-(5-methoxy-3,4-dihydronaphthalen-1(2H)-ylidene)propyl)-1,2,3,4-tetrahydroisoquinoline pretreated Wistar rat frontal cortex at 13+/-2 MBq, iv after 80 mins; assay type: ADME, organism-based; design: dose 15 mg/kg, route intravenous; outline: as §2
Liver = assay: Biodistribution in 15 mg/kg unlabeled 6,7-dimethoxy-2-(3-(5-methoxy-3,4-dihydronaphthalen-1(2H)-ylidene)propyl)-1,2,3,4-tetrahydroisoquinoline pretreated Wistar rat liver at 13+/-2 MBq, iv after 80 mins; assay type: ADME, organism-based; design: dose 15 mg/kg, route intravenous; outline: as §2
Heart = assay: Biodistribution in Wistar rat heart at 11+/-2 MBq, iv after 80 mins; assay type: ADME, organism-based; outline: as §1
[12] = Biodistribution in 15 mg/kg unlabeled 6,7-dimethoxy-2-(3-(5-methoxy-3,4-dihydronaphthalen-1(2H)-ylidene)propyl)-1,2,3,4-tetrahydroisoquinoline pretreated Wistar rat amygdala at 13+/-2 MBq, iv after 80 mins; assay type: ADME, organism-based; design: dose 15 mg/kg, route intravenous; outline: as §2
[13] = Biodistribution in Wistar rat red blood cells at 11+/-2 MBq, iv after 80 mins; assay type: ADME, organism-based, Erythrocyte
Duodenum = assay: Biodistribution in 15 mg/kg unlabeled 6,7-dimethoxy-2-(3-(5-methoxy-3,4-dihydronaphthalen-1(2H)-ylidene)propyl)-1,2,3,4-tetrahydroisoquinoline pretreated Wistar rat duodenum at 13+/-2 MBq, iv after 80 mins; assay type: ADME, organism-based; design: dose 15 mg/kg, route intravenous; outline: as §2
[14] = Biodistribution in 15 mg/kg unlabeled 6,7-dimethoxy-2-(3-(5-methoxy-3,4-dihydronaphthalen-1(2H)-ylidene)propyl)-1,2,3,4-tetrahydroisoquinoline pretreated Wistar rat bulbus olfactorius at 13+/-2 MBq, iv after 80 mins; assay type: ADME, organism-based, Olfactory bulb; design: dose 15 mg/kg, route intravenous; outline: as §2
Spleen [15] = assay: Biodistribution in Wistar rat spleen at 11+/-2 MBq, iv after 80 mins; assay type: ADME, organism-based
[16] = Biodistribution in Wistar rat entorhinal cortex at 11+/-2 MBq, iv after 80 mins; assay type: ADME, organism-based; outline: as §1
Brain = assay: Biodistribution in 15 mg/kg unlabeled 6,7-dimethoxy-2-(3-(5-methoxy-3,4-dihydronaphthalen-1(2H)-ylidene)propyl)-1,2,3,4-tetrahydroisoquinoline pretreated Wistar rat brain at 13+/-2 MBq, iv after 56 mins; assay type: ADME, organism-based; design: dose 15 mg/kg, route intravenous
Outline: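 Male Wistar rats given saline or unlabeled compound (15 mg/kg, 10 mg/mL in saline with 35% ethanol) via tail vein. [11C] tracer then given via penile vein. Dynamic microPET under anesthesia, with a 3D ROI drawn over the whole brain. SUV taken from the time-activity curve (frames 4×60 s, 3×120 s, 4×300 s, 3×600 s), assuming a density of 1 g/mL. Mean ± SEM.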

[17] = Biodistribution in Wistar rat frontal cortex at 11+/-2 MBq, iv after 80 mins; assay type: ADME, organism-based; outline: as §1
Spleen [18] = assay: Biodistribution in 15 mg/kg unlabeled 6,7-dimethoxy-2-(3-(5-methoxy-3,4-dihydronaphthalen-1(2H)-ylidene)propyl)-1,2,3,4-tetrahydroisoquinoline pretreated Wistar rat spleen at 13+/-2 MBq, iv after 80 mins; assay type: ADME, organism-based; design: dose 15 mg/kg, route intravenous; outline: as §2

COc1cc2c(cc1OC)CN(CC/C=C1\CCCc3c(O[11CH3])cccc31)CC2
SUV (Kidney): 1.53
SUV [1]: 0.65
SUV [2]: 0.49
SUV [3]: 0.31
SUV [4]: 1.25
SUV [5]: 0.7
SUV (Hippocampus [6]): 0.45
SUV (Cerebellum): 0.79
SUV [7]: 0.46
SUV [8]: 0.82
SUV [9]: 0.36
SUV (Colon): 0.74
SUV (Hippocampus [10]): 0.44
SUV [11]: 0.37
SUV (Liver): 2.34
SUV (Heart): 0.48
SUV [12]: 0.44
SUV [13]: 0.24
SUV (Duodenum): 1.01
SUV [14]: 0.4
SUV (Spleen [15]): 2.66
SUV [16]: 0.55
SUV (Brain): 0.68
SUV [17]: 0.65
SUV (Spleen [18]): 1.72

— ChEMBL document CHEMBL1137781, “Synthesis and preclinical evaluation of novel PET probes for P-glycoprotein function and expression” (J Med Chem, 2009)
